What all share (assay type): functional, cell-based
A short description of test [1]: Cytotoxicity against human H460 cells after 48 hrs by MTT assay. To be noted: NCI-H460, 48 h. The gist of the method:
(§1)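 Adherent cells grown in DMEM with 10% FBS at 37 °C under 5% CO2. Cells were seeded in 96-well plates and left 12 h to attach, then exposed in triplicate to a range of compound concentrations for 48 h, with cisplatin as positive control. MTT read-out was absorbance at 570 nm (reference 630 nm). IC50 was derived by the Reed–Muench method.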
On the technique in general: Tetrazolium assays rely on reduction of a dye to a coloured formazan, in cell work by metabolically active cells.

Test [2] in a line: Cytotoxicity against human HL60 cells after 48 hrs by MTT assay. To be noted: HL-60, 48 h. The gist of the method: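 HL-60 suspension cells were grown in DMEM with 10% FBS at 37 °C under 5% CO2. They were seeded at 1 × 10^5 cells/mL in 96-well plates just before compound addition, then exposed in triplicate to graded concentrations for 48 h, with cisplatin as positive control. MTT absorbance was read at 570 nm against 630 nm reference. IC50 was calculated by the Reed–Muench method.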

The next test relates to HeLa. Put plainly: Cytotoxicity against human HeLa cells after 48 hrs by MTT assay. In a few lines: as §1
The next test deals with MCF7. Put plainly: Cytotoxicity against human MCF7 cells after 48 hrs by MTT assay. To be noted: MCF7, 48 h. In a few lines:
as §1

Test [3] in a line: Cytotoxicity against human SMMC-7721 cells after 48 hrs by MTT assay. To be noted: SMMC-7721, 48 h. The gist of the method:
as §1

Data on 16 molecules can be found in ChEMBL document CHEMBL3352359, “Cycloartane triterpenoids and their glycosides from the rhizomes of Cimicifuga foetida” (J Nat Prod, 2014).

One may read the IC50 as the concentration needed to halve the response being measured. As for `C[C@H](CC(=O)[C@@H]1OC1(C)C)[C@H]1C(=O)C[C@@]2(C)C3=CC[C@H]4C(C)(C)[C@@H](O[C@@H]5OC[C@@H](O)[C@H](O)[C@H]5O)CC[C@]4(O)CC3=CC[C@]12C`, the IC50 (in test [1]; in test [2]; in the test with HeLa; in the test on MCF7; in test [3]) was more than 10 µM throughout.
For `C[C@H](CC(=O)[C@@H](O)C(C)(C)O)[C@H]1C(=O)C[C@@]2(C)C3=CC[C@@H]4C(=CC[C@H](O)C4(C)C)CC3=CC[C@]12C`, the IC50 (in test [1]; in test [2]; with HeLa; in the test with MCF7; in test [3]) was more than 10 µM each time.
As for `C[C@H](CC(=O)[C@H](O)C(C)(C)O)[C@H]1C(=O)C[C@@]2(C)C3=CC[C@H]4C(C)(C)[C@@H](O[C@@H]5OC[C@@H](O)[C@H](O)[C@H]5O)CC[C@@]4(O)CC3=CC[C@]12C`, the IC50 (in test [1]; in test [2]; in the test with HeLa; with MCF7; in test [3]) was more than 10 µM in each case.
In the case of `CC(=O)O[C@@H]1C[C@@]23C[C@@]24CC[C@H](O[C@@H]2OC[C@@H](O)[C@H](O)[C@H]2O)C(C)(C)[C@@H]4CC[C@H]3[C@]2(C)[C@@H](O)[C@]34O[C@H](C[C@@H](C)[C@@H]3[C@@]12C)[C@@H](C(C)(C)O)O4`, the IC50 (in test [1]; in test [2]; with HeLa; in the test on MCF7; in test [3]) was more than 10 µM each time.
`CC(=O)O[C@@H]1[C@@H](O)[C@H](O[C@H]2CC[C@]34C[C@]35CC[C@]3(C)[C@H]6[C@H](C)C[C@H]7O[C@@]6(O[C@@H]7C(C)(C)OC(C)=O)[C@H](O)[C@@]3(C)[C@@H]5CC[C@H]4C2(C)C)OC[C@H]1O`: the concentration for half-maximal inhibition (IC50) was more than 10 µM in test [1]; more than 10 µM in test [2]; more than 10 µM in the test on HeLa; more than 10 µM in the test with MCF7; 5.5 µM in test [3].
In the case of `CC(=O)O[C@@H]1C[C@@]23C[C@@]24CC[C@H](O[C@@H]2OC[C@@H](O)[C@H](O)[C@H]2O)C(C)(C)[C@@H]4CC[C@H]3[C@]2(C)C[C@@H]3O[C@@]4(C[C@@H](C)[C@@H]3[C@@]12C)OC[C@]1(C)O[C@H]41`, the IC50 (in test [1]; in test [2]; with HeLa; in the test on MCF7; in test [3]) was more than 10 µM each time.
For the molecule `C[C@@H]1C[C@H]2O[C@@]3(O[C@@H]2C(C)(C)O)[C@H](O)[C@@]2(C)[C@@H]4CC[C@H]5C(C)(C)[C@@H](O[C@@H]6OC[C@@H](O)[C@H](O)[C@H]6O)CC[C@@]56C[C@@]46C[C@@H](O)[C@]2(C)[C@@H]13`, the half-inhibitory concentration (IC50) (in test [1]; in test [2]; with HeLa; with MCF7; in test [3]) was more than 10 µM throughout.
Turning to `C[C@H](CC(=O)[C@@H]1OC1(C)C)[C@H]1C(=O)C[C@@]2(C)C3=CC[C@H]4C(C)(C)[C@@H](O[C@@H]5OC[C@@H](O)[C@H](O)[C@H]5O)CC[C@@]4(O)CC3=CC[C@]12C`, the IC50 (in test [1]; in test [2]; in the test on HeLa; in the test on MCF7; in test [3]) was more than 10 µM in each case.
As to `C=C(C)[C@@H](O)C(=O)C[C@@H](C)[C@H]1C(=O)C[C@@]2(C)C3=CC[C@H]4C(C)(C)[C@@H](O[C@@H]5OC[C@@H](O)[C@H](O)[C@H]5O)CC[C@@]45C[C@]35[C@@H](O)C[C@]12C`, the IC50 (in test [1]; in test [2]; with HeLa; with MCF7; in test [3]) was more than 10 µM each time.
Take `CC(=O)O[C@@H]1C[C@@]23C[C@@]24CC[C@H](O[C@@H]2OC[C@@H](O)[C@H](O)[C@H]2O)C(C)(C)[C@@H]4CC[C@H]3[C@]2(C)C[C@@H]3O[C@]4(O)[C@H](OC(C)(C)[C@@H]4O)[C@@H](C)[C@@H]3[C@@]12C`: the IC50 (in test [1]; in test [2]; with HeLa; with MCF7; in test [3]) was more than 10 µM throughout.
Regarding `C[C@H](CC(=O)[C@H](O)C(C)(C)O)[C@H]1C(=O)C[C@@]2(C)C3=CC[C@@H]4C(=CC[C@H](O)C4(C)C)CC3=CC[C@]12C`, the IC50 (in test [1]; in test [2]; in the test with HeLa; in the test on MCF7; in test [3]) was more than 10 µM throughout.
`CC(=O)O[C@@H]1C[C@@]23C[C@@]24CC[C@H](O[C@@H]2OC[C@@H](O)[C@H](O)[C@H]2O)C(C)(C)[C@@H]4CC[C@H]3[C@]2(C)C[C@@H]3O[C@]4(C[C@@H](C)[C@@H]3[C@@]12C)O[C@H](O)[C@@]1(C)O[C@@H]41` [ACTEIN]: the IC50 (in test [1]; in test [2]; in the test with HeLa; in the test with MCF7; in test [3]) was more than 10 µM in each case.
Turning to `C[C@H](CC(=O)[C@H](O)C(C)(C)O)[C@H]1C(=O)C[C@@]2(C)C3=CC[C@H]4C(C)(C)[C@@H](O[C@@H]5OC[C@@H](O)[C@H](O)[C@H]5O)CC[C@]4(O)CC3=CC[C@]12C`, the half-inhibitory concentration (IC50) (in test [1]; in test [2]; in the test on HeLa; in the test with MCF7; in test [3]) was more than 10 µM each time.
Regarding `CC(=O)O[C@@H]1CO[C@@H](O[C@H]2CC[C@]34C[C@]35CC[C@]3(C)[C@H]6[C@H](C)C[C@H]7O[C@@]6(O[C@@H]7C(C)(C)OC(C)=O)[C@H](O)[C@@]3(C)[C@@H]5CC[C@H]4C2(C)C)[C@H](O)[C@H]1O`, the IC50 in test [1] was more than 10 µM; in test [2], more than 10 µM; with HeLa it was more than 10 µM; in the test with MCF7, more than 10 µM; in test [3] it was 6.3 µM.
Regarding `CC(=O)O[C@@H]1C[C@@]23C[C@@]24CC[C@H](O[C@@H]2OC[C@@H](O)[C@H](O)[C@H]2O)C(C)(C)[C@@H]4CC[C@H]3[C@]2(C)C[C@@H]3OC(C(O)C(C)(C)O)=C[C@@H](C)[C@@H]3[C@@]12C` (stereo not given in full), the half-maximal inhibitory concentration (IC50) (in test [1]; in test [2]; in the test with HeLa; with MCF7; in test [3]) was more than 10 µM each time.
As for `CC(=O)O[C@@H]1C[C@@]23C[C@@]24CC[C@H](O[C@@H]2OC[C@@H](O)[C@H](O)[C@H]2O)C(C)(C)[C@@H]4CC[C@H]3[C@]2(C)C[C@@H]3O[C@](O)(C(=O)C(C)C)C[C@@H](C)[C@@H]3[C@@]12C`, the IC50 (in test [1]; in test [2]; with HeLa; in the test with MCF7; in test [3]) was more than 10 µM in each case.
